Measurements from ChEMBL document CHEMBL4680079, “Discovery of a Quinoline-4-carboxamide Derivative with a Novel Mechanism of Action, Multistage Antimalarial Activity, and Potent in Vivo Efficacy” (J Med Chem, 2016).
Values after ≈ are worked out from the molar mass of the structure shown.

What was measured:
Plasmodium falciparum [1] = test: Antiplasmodial activity against chloroquine-sensitive Plasmodium falciparum 3D7 infected in human red blood cells assessed as growth inhibition by SYBR Green fluorescence assay; format: functional, organism-based, RBC; details: 3D7, Erythrocyte
Procedure, shortened: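 P. falciparum 3D7 grown in 5% human red cells in RPMI 1640 (pH 7.3) with 0.5% Albumax II, hypoxanthine and gentamicin at 37°C under 1% O₂/3% CO₂. Growth measured by SYBR green fluorescence (ex 485/em 528 nm), with mefloquine as assay control. EC50 calculated.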

MRC5 = test: Antiproliferative activity against human MRC5 cells assessed as reduction in cell viability after 68 hrs by resazurin dye based fluorescence assay; details: MRC5, 68 h
Procedure, shortened: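 MRC-5 fibroblasts plated overnight as monolayers, exposed to compound pre-diluted in MEM for 68 h. Resazurin then added (final 50 μM) for 3 h, fluorescence read at ex 528/em 590 nm. Signal converted to % inhibition against high- and no-inhibition controls. Plates accepted at Z' > 0.5.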

Plasmodium falciparum [2] = test: Antiplasmodial activity against late stage (IV/V) Plasmodium falciparum NF54 gametocytes transfected with GFP-LUC assessed as growth inhibition incubated for 72 hrs by mitotracker Red-CMXROS dye based fluorescence microscopic analysis; format: functional, organism-based; details: NF54, 72 h
Procedure, shortened: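 NF54 pfs16-LUC-GFP stage IV–V gametocytes (10% parasitaemia, 0.1% haematocrit) exposed to compound in 0.4% DMSO, three concentrations per log, for 72 h at 37°C under 5% CO2/5% O2/90% N2. MitoTracker Red CM-H2Xros then added for 16 h and viable gametocytes counted by imaging.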

[3] = Permeability of the compound at 10 uM incubated for 5 hrs by UPLC-MS/MS analysis based PAMPA method; format: ADME; details: read-out: permeability
Procedure, shortened: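 PAMPA run on a lipid-oil-lipid tri-layer filter at pH 7.4. Compound at 10 μM in PBS (DMSO ≤5%) in donor wells, PBS in acceptor wells, kept 5 h at room temperature. Both compartments quantified by UPLC-MS/MS. Data accepted only when recovery exceeded 70%.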

Plasmodium berghei [4] = test: Antiplasmodial activity against Plasmodium berghei ANKA infected in NMRI mouse assessed as reduction in parasitemia at 1 mg/kg, po QD for 4 days; format: functional; design: scale not given: the % may be the effect or the level left; details: time 4 day
Procedure, shortened: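 Female NMRI mice (n=3 per group, randomized, not blinded) infected with GFP-transfected P. berghei ANKA. Oral dosing once daily for 4 days in 10% DMSO/40% PEG400/50% water or HPMC suspension vehicle. Parasitaemia measured by flow cytometry on blood collected 96 h after infection. Mice watched for toxicity over 4 h post-dose each day.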

[5] = Intrinsic clearance in CD1 mouse liver microsomes at 0.5 uM in presence of NADPH incubated upto 30 mins by UPLC-MS/MS analysis; format: ADME, Microsome; details: 0.5 h
Procedure, shortened: (§1)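 Compound at 0.5 μM incubated with female CD1 mouse, male Sprague-Dawley rat or pooled human liver microsomes (0.5 mg/mL, 50 mM potassium phosphate, pH 7.4). Reaction started with excess NADPH. Samples taken at 0-30 min, quenched in acetonitrile, analysed by UPLC-MS/MS. Verapamil used as control, single time course.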

[6] = Intrinsic clearance in Sprague-Dawley rat liver microsomes at 0.5 uM in presence of NADPH incubated upto 30 mins by UPLC-MS/MS analysis; format: ADME, Microsome; details: 0.5 h; procedure, shortened: as §1
Plasmodium berghei [7] = test: Antiplasmodial activity against Plasmodium berghei ANKA infected in NMRI mouse assessed as survival days at 1 mg/kg, po QD for 4 days; format: functional; details: time 4 day
[8] = Kinetic aqueous solubility of the compound by laser nephelometry; format: physicochemical; details: read-out: Kinetic_solubility
Procedure, shortened: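 Kinetic solubility measured by laser nephelometry. DMSO serial dilutions diluted into water to give final 100–5 μg/mL at 1.0% DMSO. Read immediately, in triplicate aliquots.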

[9] = Intrinsic clearance in human liver microsomes at 0.5 uM in presence of NADPH incubated upto 30 mins by UPLC-MS/MS analysis; format: ADME, Microsome; details: 0.5 h; procedure, shortened: as §1
[10] = Protein binding in CD1 mouse plasma measured after 5 hr by UPLC-MS/MS analysis based equilibrium dialysis method; format: ADME, cell-free; details: mouse, 5 h
Procedure, shortened: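 Equilibrium dialysis of female CD1 mouse plasma spiked at 10 μg/mL (12-14 kDa membrane) against isotonic buffer for 5 h at ~37°C with shaking. Unbound fraction taken as the buffer/plasma peak-area ratio by UPLC-MS/MS. n=6 replicates, run in triplicate.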

SMILES	EC50 (Plasmodium falciparum [1]) [µM]	EC50 (MRC5) [µM]	CLH [5] [mL/min/g]	solubility kinetic [8] [µM]	other results
O=C(NCCN1CCCC1)c1cc(-c2ccc(N3CCOCC3)cc2)nc2ccc(F)cc12	0.6	17			
C[C@@H]1CC[C@H]2[C@@H](C)C(=O)O[C@@H]3O[C@@]4(C)CC[C@@H]1[C@]32OO4 [ARTEMISININ]					EC50 (Plasmodium falciparum [2]): 0.0008 µM
O=C(NCCN1CCCC1)c1cc(-c2ccc(CN3CCS(=O)(=O)CC3)cc2)nc2ccc(F)cc12	0.0006	41	< 0.5	171 (≈ 87.3 µg/mL)	Papp at 5 h, 10 µM [3]: 1.4 ×10⁻⁶ cm/s; Activity (Plasmodium berghei [4]): 99%; CLH [6]: 0.8 mL/min/g; Survival (Plasmodium berghei [7]): 7 days
O=C(NCCN1CCCC1)c1cc(NCCC2CCOCC2)nc2ccc(F)cc12	0.002	> 50			
CN(C)c1ccc(-c2cc(C(=O)NCCN3CCCC3)c3cc(F)ccc3n2)cc1	0.81	10			
O=C(NCCN1CCCC1)c1cc(-c2ccc(CN3CCOCC3)c(F)c2)nc2ccc(F)cc12	0.0006	19	1	> 208	Papp at 5 h, 10 µM [3]: 6.3 ×10⁻⁶ cm/s; Activity (Plasmodium berghei [4]): 99.8%; Survival (Plasmodium berghei [7]): 11 days
Cc1ccc(-c2cc(C(=O)NCCN3CCN(C)CC3)c3cc(Cl)ccc3n2)cc1	3.3	8			
O=C(NCCN1CCCC1)c1cc(N2CCC(N3CCOCC3)CC2)nc2ccc(F)cc12	0.68	25	0.5	220 (≈ 100 µg/mL)	
O=C(NCCN1CCCC1)c1cc(-c2cccc(CN3CCOCC3)c2)nc2ccc(F)cc12	11				
Cc1ccc(-c2cc(C(=O)NCCN(C)C)c3cc(Cl)ccc3n2)cc1	1.2	9			
O=C(NCCN1CCCC1)c1cc(NCCN2CCCCC2)nc2ccc(F)cc12	8.9	19			
O=C(NCCN1CCC(F)(F)CC1)c1cc(NCCCN2CCOCC2)nc2ccc(F)cc12	15				Papp at 5 h, 10 µM [3]: 9.4 ×10⁻⁶ cm/s
Cc1ccc(-c2cc(C(=O)NCCCN(C)C)c3cc(Cl)ccc3n2)cc1	6.7	6	1.1	262 (≈ 100 µg/mL)	
Cc1cc(Nc2cc(C(=O)NCCN3CCCC3)c3cc(F)ccc3n2)on1	> 50	> 50			
Cc1ccc(-c2cc(C(=O)Nc3cccnc3)c3cc(Cl)ccc3n2)cc1	0.29	21			
O=C(NCCN1CCCC1)c1cc(N2CCn3ccnc3C2)nc2ccc(F)cc12	5.8	> 50			
Cc1ccc(-c2cc(C(=O)NCCN3CCOCC3)c3cc(Cl)ccc3n2)cc1	3.6	26	11	12 (≈ 4.92 µg/mL)	
COc1ccc2nc3cc(Cl)ccc3c(Nc3cc(CN4CCCC4)c(O)c(CN4CCCC4)c3)c2n1 [PYRONARIDINE]					EC50 (Plasmodium falciparum [2]): 3.11 µM

SMILES	EC50 (Plasmodium falciparum [1]) [µM]	EC50 (MRC5) [µM]	CLH [5] [mL/min/g]	solubility kinetic [8] [µM]	other results
O=C(NCCN1CCCC(F)(F)C1)c1cc(NCCCN2CCOCC2)nc2ccc(F)cc12	36				Papp at 5 h, 10 µM [3]: 12 ×10⁻⁶ cm/s
COc1cc(C)c2c(Oc3cccc(C(F)(F)F)c3)c(OC)cc(NC(C)CCCN)c2n1 (centres undefined) [TAFENOQUINE]					EC50 (Plasmodium falciparum [2]): 5.25 µM
Cc1ccc(-c2cc(C(=O)Nc3cccnc3)c3cc(F)ccc3n2)cc1	0.35	50	8.6	36 (≈ 12.9 µg/mL)	
O=C(NCCN1CCCC1)c1cc(-c2ccc(CN3CCCC3=O)cc2)nc2ccc(F)cc12	0.007		2	> 217	Papp at 5 h, 10 µM [3]: 4.9 ×10⁻⁶ cm/s; Activity (Plasmodium berghei [4]): <40%; CLH [6]: 0.6 mL/min/g; CLH [9]: 2 mL/min/g
Cc1ccc(-c2cc(C(=O)NCCN3CCCC3)c3cc(F)ccc3n2)cc1	0.7	9	3.4	180 (≈ 67.9 µg/mL)	
O=C(NCCN1CCCC1)c1cc(-c2ccc(C(=O)N3CCOCC3)cc2)nc2ccc(F)cc12	0.14	> 50			
Cc1ccc(-c2cc(C(=O)Nc3cccnc3)c3cc(Br)ccc3n2)cc1	0.12	21	5.3	39 (≈ 16.3 µg/mL)	
O=C(NCCN1CCOCC1)c1cc(-c2ccc(CN3CCOCC3)cc2)nc2ccc(F)cc12	0.012		< 0.5	> 210	
O=C(NCCN1CCC(F)CC1)c1cc(NCCCN2CCOCC2)nc2ccc(F)cc12	0.9				Papp at 5 h, 10 µM [3]: 5.8 ×10⁻⁶ cm/s
O=C(NCCN1CCCC1)c1cc(-c2ccc(CN3CCOCC3)cc2Cl)nc2ccc(F)cc12	0.003	> 50	0.5	> 201	PPB [10]: 56%
O=C(NCCN1CCOCC1)c1cc(NCCCN2CCOCC2)nc2ccc(F)cc12	2.5				Papp at 5 h, 10 µM [3]: 2.4 ×10⁻⁶ cm/s
Cc1ccc(-c2cc(C(=O)NCCN3CCCCC3)c3cc(Cl)ccc3n2)cc1	0.32	7			
O=C(NCCN1CCC(F)(F)C1)c1cc(NCCCN2CCOCC2)nc2ccc(F)cc12	18				Papp at 5 h, 10 µM [3]: 8.9 ×10⁻⁶ cm/s
O=C(NCCN1CCCC1)c1cc(NCCN2CCOCC2)nc2ccc(F)cc12	0.19	50			
CN1CCN(c2cc(C(=O)NCCN3CCCC3)c3cc(F)ccc3n2)CC1	34	20			
Cc1ccc(-c2cc(C(=O)Nc3cccnc3)c3ccccc3n2)cc1	0.99	> 50			
O=C(NCCN1CCCC1)c1cc(N2CCC(N3CCOCC3)CC2)nc2ccc(Cl)cc12	0.15	13	2.3	210 (≈ 99.1 µg/mL)	
Cc1ccc(-c2cc(C(=O)NCCN3CCCC3)c3cc(Cl)ccc3n2)cc1	0.44	7	2.1	13 (≈ 5.12 µg/mL)	
